Results published in PMC4832308 (Cancer, 2015).

Tested on: patients with advanced solid tumors or multiple myeloma
Assay: phase 1 dose escalation: safety, tolerability, DLT, MTD
Format: in vivo, human
In short: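 Modified accelerated titration from 7.5 mg, oral daily in 28-day cycles. Single-patient cohorts used 100% increments until the first drug-related grade ≥2 toxicity, then 6-patient cohorts used ~50% steps. A dose with ≥2 DLTs was nontolerated. MTD was the last lower dose with 0–1 of 6 DLTs in cycle 1. Adverse events were graded by NCI CTCAE version 4.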

CO[C@H]1CC[C@H](N2C(=O)CNc3ncc(-c4ccc(C(C)(C)O)nc4)nc32)CC1 [CC‐223]
Dyspnea (treatment‐related AE) (45 mg, Any Grade): 1 (11) n (%)
Fatigue (treatment‐related AE) (45 mg, Any Grade): 5 (56) n (%)
Hyperglycemia (treatment‐related AE) (45 mg, Any Grade): 4 (44) n (%)
Increased glycosylated hemoglobin (treatment‐related AE) (45 mg, Any Grade): 2 (22) n (%)
Mucositis (treatment‐related AE) (45 mg, Any Grade): 3 (33) n (%)
Nausea (treatment‐related AE) (45 mg, Any Grade): 6 (67) n (%)
Pruritus (treatment‐related AE) (45 mg, Any Grade): 2 (22) n (%)
Rash (treatment‐related AE) (45 mg, Any Grade): 2 (22) n (%)
Rash pruritic (treatment‐related AE) (45 mg, Any Grade): 0 n (%)
Thrombocytopenia (treatment‐related AE) (45 mg, Any Grade): 2 (22) n (%)
Vomiting (treatment‐related AE) (45 mg, Any Grade): 2 (22) n (%)
Arthralgia (treatment‐related AE) (45 mg, Grade ≥3): 0 n (%)
Asthenia (treatment‐related AE) (45 mg, Grade ≥3): 0 n (%)
Decreased appetite (treatment‐related AE) (45 mg, Grade ≥3): 0 n (%)
Diarrhea (treatment‐related AE) (45 mg, Grade ≥3): 0 n (%)
Dry mouth (treatment‐related AE) (45 mg, Grade ≥3): 0 n (%)
Dysgeusia (treatment‐related AE) (45 mg, Grade ≥3): 0 n (%)
Dyspnea (treatment‐related AE) (45 mg, Grade ≥3): 0 n (%)
Fatigue (treatment‐related AE) (45 mg, Grade ≥3): 1 (11) n (%)
Hyperglycemia (treatment‐related AE) (45 mg, Grade ≥3): 1 (11) n (%)
Increased glycosylated hemoglobin (treatment‐related AE) (45 mg, Grade ≥3): 0 n (%)
Mucositis (treatment‐related AE) (45 mg, Grade ≥3): 0 n (%)
Nausea (treatment‐related AE) (45 mg, Grade ≥3): 0 n (%)
Pruritus (treatment‐related AE) (45 mg, Grade ≥3): 0 n (%)
Rash (treatment‐related AE) (45 mg, Grade ≥3): 1 (11) n (%)
Rash pruritic (treatment‐related AE) (45 mg, Grade ≥3): 0 n (%)
Thrombocytopenia (treatment‐related AE) (45 mg, Grade ≥3): 0 n (%)
Vomiting (treatment‐related AE) (45 mg, Grade ≥3): 0 n (%)
Dose interruptions (60 mg): 7
Dose reductions (60 mg): 5
Arthralgia (treatment‐related AE) (60 mg, Any Grade): 2 (29) n (%)
Asthenia (treatment‐related AE) (60 mg, Any Grade): 3 (43) n (%)
Decreased appetite (treatment‐related AE) (60 mg, Any Grade): 2 (29) n (%)
Diarrhea (treatment‐related AE) (60 mg, Any Grade): 5 (71) n (%)
Dry mouth (treatment‐related AE) (60 mg, Any Grade): 0 n (%)
Dysgeusia (treatment‐related AE) (60 mg, Any Grade): 1 (14) n (%)
Dyspnea (treatment‐related AE) (60 mg, Any Grade): 1 (14) n (%)
Fatigue (treatment‐related AE) (60 mg, Any Grade): 7 (100) n (%)
Hyperglycemia (treatment‐related AE) (60 mg, Any Grade): 4 (57) n (%)
Increased glycosylated hemoglobin (treatment‐related AE) (60 mg, Any Grade): 2 (29) n (%)
Mucositis (treatment‐related AE) (60 mg, Any Grade): 5 (71) n (%)
Nausea (treatment‐related AE) (60 mg, Any Grade): 3 (43) n (%)
Pruritus (treatment‐related AE) (60 mg, Any Grade): 0 n (%)
Rash (treatment‐related AE) (60 mg, Any Grade): 3 (43) n (%)
Rash pruritic (treatment‐related AE) (60 mg, Any Grade): 2 (29) n (%)
Thrombocytopenia (treatment‐related AE) (60 mg, Any Grade): 0 n (%)
Vomiting (treatment‐related AE) (60 mg, Any Grade): 5 (71) n (%)
Arthralgia (treatment‐related AE) (60 mg, Grade ≥3): 1 (14) n (%)
Asthenia (treatment‐related AE) (60 mg, Grade ≥3): 0 n (%)
Decreased appetite (treatment‐related AE) (60 mg, Grade ≥3): 0 n (%)
Diarrhea (treatment‐related AE) (60 mg, Grade ≥3): 1 (14) n (%)
Dry mouth (treatment‐related AE) (60 mg, Grade ≥3): 0 n (%)
Dysgeusia (treatment‐related AE) (60 mg, Grade ≥3): 0 n (%)
Dyspnea (treatment‐related AE) (60 mg, Grade ≥3): 0 n (%)
Fatigue (treatment‐related AE) (60 mg, Grade ≥3): 1 (14) n (%)
Hyperglycemia (treatment‐related AE) (60 mg, Grade ≥3): 2 (29) n (%)
Increased glycosylated hemoglobin (treatment‐related AE) (60 mg, Grade ≥3): 0 n (%)
Mucositis (treatment‐related AE) (60 mg, Grade ≥3): 2 (29) n (%)
Nausea (treatment‐related AE) (60 mg, Grade ≥3): 0 n (%)
Pruritus (treatment‐related AE) (60 mg, Grade ≥3): 0 n (%)
Rash (treatment‐related AE) (60 mg, Grade ≥3): 1 (14) n (%)
Rash pruritic (treatment‐related AE) (60 mg, Grade ≥3): 2 (29) n (%)
Thrombocytopenia (treatment‐related AE) (60 mg, Grade ≥3): 0 n (%)
Vomiting (treatment‐related AE) (60 mg, Grade ≥3): 0 n (%)
Arthralgia (treatment‐related AE) (Overall (N = 28), Any Grade): 4 (14) n (%)
Asthenia (treatment‐related AE) (Overall (N = 28), Any Grade): 7 (25) n (%)
Decreased appetite (treatment‐related AE) (Overall (N = 28), Any Grade): 9 (32) n (%)
Diarrhea (treatment‐related AE) (Overall (N = 28), Any Grade): 13 (46) n (%)
Dry mouth (treatment‐related AE) (Overall (N = 28), Any Grade): 3 (11) n (%)
Dysgeusia (treatment‐related AE) (Overall (N = 28), Any Grade): 5 (18) n (%)
Dyspnea (treatment‐related AE) (Overall (N = 28), Any Grade): 3 (11) n (%)
Fatigue (treatment‐related AE) (Overall (N = 28), Any Grade): 18 (64) n (%)
Hyperglycemia (treatment‐related AE) (Overall (N = 28), Any Grade): 12 (43) n (%)
Increased glycosylated hemoglobin (treatment‐related AE) (Overall (N = 28), Any Grade): 4 (14) n (%)
Mucositis (treatment‐related AE) (Overall (N = 28), Any Grade): 11 (39) n (%)
Nausea (treatment‐related AE) (Overall (N = 28), Any Grade): 14 (50) n (%)
Pruritus (treatment‐related AE) (Overall (N = 28), Any Grade): 4 (14) n (%)
Rash (treatment‐related AE) (Overall (N = 28), Any Grade): 7 (25) n (%)
Rash pruritic (treatment‐related AE) (Overall (N = 28), Any Grade): 3 (11) n (%)
Thrombocytopenia (treatment‐related AE) (Overall (N = 28), Any Grade): 3 (11) n (%)
Vomiting (treatment‐related AE) (Overall (N = 28), Any Grade): 9 (32) n (%)
Arthralgia (treatment‐related AE) (Overall (N = 28), Grade ≥3): 1 (4) n (%)
Asthenia (treatment‐related AE) (Overall (N = 28), Grade ≥3): 0 n (%)
Decreased appetite (treatment‐related AE) (Overall (N = 28), Grade ≥3): 0 n (%)
Diarrhea (treatment‐related AE) (Overall (N = 28), Grade ≥3): 1 (4) n (%)
Dry mouth (treatment‐related AE) (Overall (N = 28), Grade ≥3): 0 n (%)
Dysgeusia (treatment‐related AE) (Overall (N = 28), Grade ≥3): 0 n (%)
Dyspnea (treatment‐related AE) (Overall (N = 28), Grade ≥3): 0 n (%)
Fatigue (treatment‐related AE) (Overall (N = 28), Grade ≥3): 2 (7) n (%)
Hyperglycemia (treatment‐related AE) (Overall (N = 28), Grade ≥3): 5 (18) n (%)
Increased glycosylated hemoglobin (treatment‐related AE) (Overall (N = 28), Grade ≥3): 0 n (%)
Mucositis (treatment‐related AE) (Overall (N = 28), Grade ≥3): 2 (7) n (%)
Nausea (treatment‐related AE) (Overall (N = 28), Grade ≥3): 0 n (%)
Pruritus (treatment‐related AE) (Overall (N = 28), Grade ≥3): 0 n (%)
Rash (treatment‐related AE) (Overall (N = 28), Grade ≥3): 2 (7) n (%)
Rash pruritic (treatment‐related AE) (Overall (N = 28), Grade ≥3): 2 (7) n (%)
Thrombocytopenia (treatment‐related AE) (Overall (N = 28), Grade ≥3): 0 n (%)
Vomiting (treatment‐related AE) (Overall (N = 28), Grade ≥3): 0 n (%)
Dose interruptions (Total): 22
treatment‐related AE: asthenia (all patients, any grade): 25%
treatment‐related AE: decreased appetite (all patients, any grade): 32%
treatment‐related AE: fatigue (all patients, any grade): 64%
treatment‐related AE: nausea (all patients, any grade): 50%
treatment‐related AE: rash (all patients, any grade): 25%
treatment‐related AE: vomiting (all patients, any grade): 32%
treatment‐related AE: hyperglycemia (all patients, grade ≥3): 18%
patients requiring dose interruptions (at the MTD (45 mg/d)): 55.6%
patients requiring dose reductions (at the MTD (45 mg/d)): 11.1%
treatment‐related hyperglycemia, number of patients (grade ≥3, 30‐mg/d cohort): 2 n
treatment‐related hyperglycemia, number of patients (grade ≥3, 45‐mg/d cohort): 1 n
treatment‐related hyperglycemia, number of patients (grade ≥3, 60‐mg/d cohort): 2 n
maximum tolerated dosage (MTD) (oral daily dosing, 28‐day cycles): 45 mg/day
median time to dose reduction (overall): 25 days
increases in glucose, insulin, and C‐peptide levels (patients receiving doses ≥30 mg/d): dose‐dependent
patients with dose‐limiting toxicities (treatment cycle 1, all cohorts): Four
